Data reported in ChEMBL document CHEMBL4004881, “Perfluorinated hydroxamic acids are potent and selective inhibitors of HDAC-like enzymes from Pseudomonas aeruginosa” (Bioorg Med Chem Lett, 2017).

Assays:
[1] = Inhibition of Bordetella HDAH using Boc-Lys(trifluoroacetyl)-AMC as substrate preincubated for 30 mins followed by substrate addition measured after 60 mins by trypsin-based fluorescence assay
Method in brief: (§1)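 Bacterial HDAH activity was measured by a fluorogenic assay in which the deacetylated substrate is converted to fluorescent dye by trypsin. Ki was calculated via Cheng-Prusoff from IC50 values, which were fitted to dose-response curves spanning 10 ligand concentrations.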

Histone deacetylase 7 = target: T1, Histone deacetylase 7 (Homo sapiens, UniProt Q8WUI4); test: Inhibition of human HDAC7 using Boc-Lys(trifluoroacetyl)-AMC as substrate preincubated for 30 mins followed by substrate addition measured after 60 mins by trypsin-based fluorescence assay
T1 sequence (Q8WUI4 whole entry): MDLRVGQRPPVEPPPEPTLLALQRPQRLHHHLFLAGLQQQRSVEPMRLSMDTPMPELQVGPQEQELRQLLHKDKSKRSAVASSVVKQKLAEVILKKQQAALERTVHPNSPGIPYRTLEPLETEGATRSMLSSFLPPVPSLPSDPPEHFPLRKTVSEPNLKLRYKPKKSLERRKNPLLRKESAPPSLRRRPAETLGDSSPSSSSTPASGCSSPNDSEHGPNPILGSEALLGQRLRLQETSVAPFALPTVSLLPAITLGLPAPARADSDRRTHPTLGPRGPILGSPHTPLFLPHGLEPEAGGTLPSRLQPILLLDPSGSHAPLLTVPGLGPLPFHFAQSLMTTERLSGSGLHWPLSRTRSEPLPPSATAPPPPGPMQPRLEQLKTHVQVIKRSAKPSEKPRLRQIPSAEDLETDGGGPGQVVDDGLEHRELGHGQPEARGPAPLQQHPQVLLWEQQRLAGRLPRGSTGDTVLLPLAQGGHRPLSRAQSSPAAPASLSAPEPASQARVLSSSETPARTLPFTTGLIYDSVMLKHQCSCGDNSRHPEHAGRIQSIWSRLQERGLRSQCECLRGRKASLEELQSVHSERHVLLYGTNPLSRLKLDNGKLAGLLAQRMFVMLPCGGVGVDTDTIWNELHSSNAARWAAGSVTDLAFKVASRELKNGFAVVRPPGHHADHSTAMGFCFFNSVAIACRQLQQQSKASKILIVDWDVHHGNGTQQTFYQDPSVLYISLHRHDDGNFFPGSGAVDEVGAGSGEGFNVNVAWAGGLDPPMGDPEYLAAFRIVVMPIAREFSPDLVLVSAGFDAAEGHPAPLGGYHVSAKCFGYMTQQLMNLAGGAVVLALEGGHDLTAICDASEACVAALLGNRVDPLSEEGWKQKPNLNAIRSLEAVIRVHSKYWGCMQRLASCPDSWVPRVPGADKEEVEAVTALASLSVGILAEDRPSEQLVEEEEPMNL
Method in brief: (§2)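 Boc-Lys(trifluoroacetyl)-AMC served as substrate in a fluorogenic activity assay. Trypsin was added after a 30 min incubation to release the fluorescent dye from the deacetylated product. IC50 values came from 10-point ligand dose-response curves and were converted to Ki by the Cheng-Prusoff relation.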

[2] = Inhibition of Pseudomonas aeruginosa PA3774 using Boc-Lys(trifluoroacetyl)-AMC as substrate preincubated for 30 mins followed by substrate addition measured after 60 mins by trypsin-based fluorescence assay
[3] = Inhibition of Pseudomonas aeruginosa PA1409 using Boc-Lys(trifluoroacetyl)-AMC as substrate preincubated for 30 mins followed by substrate addition measured after 60 mins by trypsin-based fluorescence assay
[4] = target: T2, Protein deacetylase HDAC6 (Homo sapiens, UniProt Q9UBN7); test: Inhibition of human HDAC6 using Boc-Lys(Ac)-AMC as substrate preincubated for 30 mins followed by substrate addition measured after 60 mins by trypsin-based fluorescence assay
T2 sequence (Q9UBN7 whole entry): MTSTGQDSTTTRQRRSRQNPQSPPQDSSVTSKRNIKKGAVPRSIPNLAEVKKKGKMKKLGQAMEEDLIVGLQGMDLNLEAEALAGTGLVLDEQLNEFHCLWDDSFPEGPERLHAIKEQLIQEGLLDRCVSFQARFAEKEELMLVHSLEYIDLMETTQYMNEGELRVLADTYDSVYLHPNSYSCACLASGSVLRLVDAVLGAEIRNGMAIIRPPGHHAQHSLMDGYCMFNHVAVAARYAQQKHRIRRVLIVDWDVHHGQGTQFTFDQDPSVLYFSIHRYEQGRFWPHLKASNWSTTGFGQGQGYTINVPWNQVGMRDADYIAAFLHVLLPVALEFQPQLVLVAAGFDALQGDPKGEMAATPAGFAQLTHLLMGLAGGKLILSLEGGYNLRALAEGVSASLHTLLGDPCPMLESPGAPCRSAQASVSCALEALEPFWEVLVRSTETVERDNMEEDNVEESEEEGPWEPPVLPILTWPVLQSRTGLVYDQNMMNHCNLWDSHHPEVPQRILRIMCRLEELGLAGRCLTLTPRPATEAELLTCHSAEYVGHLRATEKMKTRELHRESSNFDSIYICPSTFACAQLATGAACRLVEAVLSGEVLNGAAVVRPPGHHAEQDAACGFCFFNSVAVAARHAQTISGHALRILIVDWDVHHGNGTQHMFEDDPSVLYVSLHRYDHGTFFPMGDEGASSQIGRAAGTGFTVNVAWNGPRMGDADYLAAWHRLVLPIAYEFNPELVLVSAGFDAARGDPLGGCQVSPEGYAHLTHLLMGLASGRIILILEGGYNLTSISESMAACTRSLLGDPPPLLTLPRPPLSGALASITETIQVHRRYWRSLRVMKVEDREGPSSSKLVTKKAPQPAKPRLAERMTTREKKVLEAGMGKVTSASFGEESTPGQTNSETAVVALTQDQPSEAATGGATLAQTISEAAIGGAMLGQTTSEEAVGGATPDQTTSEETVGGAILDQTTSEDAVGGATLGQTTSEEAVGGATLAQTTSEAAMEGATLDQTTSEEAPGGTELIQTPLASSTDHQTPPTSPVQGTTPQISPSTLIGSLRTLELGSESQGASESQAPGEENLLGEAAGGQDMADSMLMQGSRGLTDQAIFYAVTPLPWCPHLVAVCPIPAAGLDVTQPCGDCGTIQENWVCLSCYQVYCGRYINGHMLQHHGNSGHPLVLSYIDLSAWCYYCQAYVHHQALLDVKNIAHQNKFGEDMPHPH
Method in brief: (§3)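 Fluorogenic deacetylase assay with Boc-Lys(Ac)-AMC substrate. After a 30 min incubation, trypsin was added to convert the deacetylated substrate to the fluorescent dye.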

Histone deacetylase 8 = target: T3, Histone deacetylase 8 (Homo sapiens, UniProt Q9BY41); test: Inhibition of human HDAC8 using Boc-Lys(trifluoroacetyl)-AMC as substrate preincubated for 30 mins followed by substrate addition measured after 60 mins by trypsin-based fluorescence assay; method in brief: as §2
T3 sequence (Q9BY41 whole entry): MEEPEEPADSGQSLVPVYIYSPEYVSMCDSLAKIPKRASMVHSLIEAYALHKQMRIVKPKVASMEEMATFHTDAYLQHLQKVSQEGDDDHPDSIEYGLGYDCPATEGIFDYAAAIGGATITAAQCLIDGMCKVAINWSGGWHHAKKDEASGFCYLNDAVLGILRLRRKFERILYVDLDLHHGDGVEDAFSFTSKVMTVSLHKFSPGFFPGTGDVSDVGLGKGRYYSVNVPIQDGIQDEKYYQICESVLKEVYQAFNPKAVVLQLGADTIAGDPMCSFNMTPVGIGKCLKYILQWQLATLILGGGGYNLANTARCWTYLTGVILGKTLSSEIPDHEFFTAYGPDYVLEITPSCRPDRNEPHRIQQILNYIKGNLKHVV

Histone deacetylase 1 = Histone deacetylase 1 (Homo sapiens, UniProt Q13547); test: Inhibition of human HDAC1 using Boc-Lys(Ac)-AMC as substrate preincubated for 30 mins followed by substrate addition measured after 60 mins by trypsin-based fluorescence assay; method in brief: as §3
Histone deacetylase 1, sequence (Q13547 whole entry): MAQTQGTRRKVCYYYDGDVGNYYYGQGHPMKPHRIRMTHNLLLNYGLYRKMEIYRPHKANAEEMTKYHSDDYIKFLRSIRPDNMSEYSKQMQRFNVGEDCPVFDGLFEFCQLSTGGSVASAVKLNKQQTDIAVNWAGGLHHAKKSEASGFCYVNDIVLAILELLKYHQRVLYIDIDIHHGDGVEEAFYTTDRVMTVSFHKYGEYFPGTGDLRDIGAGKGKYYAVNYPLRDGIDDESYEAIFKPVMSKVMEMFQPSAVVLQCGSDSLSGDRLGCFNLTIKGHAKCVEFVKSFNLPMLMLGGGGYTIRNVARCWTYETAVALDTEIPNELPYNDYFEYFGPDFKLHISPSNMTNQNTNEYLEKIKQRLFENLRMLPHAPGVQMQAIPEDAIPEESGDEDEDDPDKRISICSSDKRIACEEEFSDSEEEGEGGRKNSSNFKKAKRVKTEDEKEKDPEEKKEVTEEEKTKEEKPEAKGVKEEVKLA

Histone deacetylase 4 = Histone deacetylase 4 (Homo sapiens, UniProt P56524); test: Inhibition of human HDAC4 using Boc-Lys(trifluoroacetyl)-AMC as substrate preincubated for 30 mins followed by substrate addition measured after 60 mins by trypsin-based fluorescence assay
Histone deacetylase 4, sequence (P56524 whole entry): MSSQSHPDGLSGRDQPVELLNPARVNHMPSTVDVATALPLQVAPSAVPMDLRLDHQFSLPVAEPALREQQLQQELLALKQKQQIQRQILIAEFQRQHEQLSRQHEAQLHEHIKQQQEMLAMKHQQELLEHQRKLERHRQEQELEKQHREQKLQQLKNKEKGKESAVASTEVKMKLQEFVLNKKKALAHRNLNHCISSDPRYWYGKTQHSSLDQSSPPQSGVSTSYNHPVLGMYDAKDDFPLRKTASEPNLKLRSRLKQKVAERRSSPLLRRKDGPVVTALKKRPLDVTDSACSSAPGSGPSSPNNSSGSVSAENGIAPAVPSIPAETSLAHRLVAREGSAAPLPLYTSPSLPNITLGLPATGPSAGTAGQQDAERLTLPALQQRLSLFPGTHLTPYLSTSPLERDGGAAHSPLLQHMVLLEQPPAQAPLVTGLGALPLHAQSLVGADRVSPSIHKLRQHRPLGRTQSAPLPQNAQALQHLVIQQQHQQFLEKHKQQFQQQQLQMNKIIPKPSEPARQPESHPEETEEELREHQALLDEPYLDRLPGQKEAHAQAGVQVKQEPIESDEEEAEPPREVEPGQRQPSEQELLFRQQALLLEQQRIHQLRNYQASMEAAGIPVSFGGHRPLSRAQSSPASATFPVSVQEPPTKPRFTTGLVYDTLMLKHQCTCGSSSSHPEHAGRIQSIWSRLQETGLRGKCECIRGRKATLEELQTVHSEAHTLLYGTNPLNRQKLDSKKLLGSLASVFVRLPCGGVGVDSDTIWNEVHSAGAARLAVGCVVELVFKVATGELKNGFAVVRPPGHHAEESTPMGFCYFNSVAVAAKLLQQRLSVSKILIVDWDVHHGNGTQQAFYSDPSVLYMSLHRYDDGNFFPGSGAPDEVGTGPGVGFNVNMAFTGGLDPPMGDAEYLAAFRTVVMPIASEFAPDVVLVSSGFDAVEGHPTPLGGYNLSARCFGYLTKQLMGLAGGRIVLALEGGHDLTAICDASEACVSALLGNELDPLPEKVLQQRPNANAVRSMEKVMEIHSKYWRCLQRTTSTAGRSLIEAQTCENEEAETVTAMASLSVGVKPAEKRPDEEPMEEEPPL

[5] = Inhibition of Alcaligenes HDAH using Boc-Lys(trifluoroacetyl)-AMC as substrate preincubated for 30 mins followed by substrate addition measured after 60 mins by trypsin-based fluorescence assay; method in brief: as §1
Histone deacetylase 5 = Histone deacetylase 5 (Homo sapiens, UniProt Q9UQL6); test: Inhibition of human HDAC5 using Boc-Lys(trifluoroacetyl)-AMC as substrate preincubated for 30 mins followed by substrate addition measured after 60 mins by trypsin-based fluorescence assay
Histone deacetylase 5, sequence (Q9UQL6 whole entry): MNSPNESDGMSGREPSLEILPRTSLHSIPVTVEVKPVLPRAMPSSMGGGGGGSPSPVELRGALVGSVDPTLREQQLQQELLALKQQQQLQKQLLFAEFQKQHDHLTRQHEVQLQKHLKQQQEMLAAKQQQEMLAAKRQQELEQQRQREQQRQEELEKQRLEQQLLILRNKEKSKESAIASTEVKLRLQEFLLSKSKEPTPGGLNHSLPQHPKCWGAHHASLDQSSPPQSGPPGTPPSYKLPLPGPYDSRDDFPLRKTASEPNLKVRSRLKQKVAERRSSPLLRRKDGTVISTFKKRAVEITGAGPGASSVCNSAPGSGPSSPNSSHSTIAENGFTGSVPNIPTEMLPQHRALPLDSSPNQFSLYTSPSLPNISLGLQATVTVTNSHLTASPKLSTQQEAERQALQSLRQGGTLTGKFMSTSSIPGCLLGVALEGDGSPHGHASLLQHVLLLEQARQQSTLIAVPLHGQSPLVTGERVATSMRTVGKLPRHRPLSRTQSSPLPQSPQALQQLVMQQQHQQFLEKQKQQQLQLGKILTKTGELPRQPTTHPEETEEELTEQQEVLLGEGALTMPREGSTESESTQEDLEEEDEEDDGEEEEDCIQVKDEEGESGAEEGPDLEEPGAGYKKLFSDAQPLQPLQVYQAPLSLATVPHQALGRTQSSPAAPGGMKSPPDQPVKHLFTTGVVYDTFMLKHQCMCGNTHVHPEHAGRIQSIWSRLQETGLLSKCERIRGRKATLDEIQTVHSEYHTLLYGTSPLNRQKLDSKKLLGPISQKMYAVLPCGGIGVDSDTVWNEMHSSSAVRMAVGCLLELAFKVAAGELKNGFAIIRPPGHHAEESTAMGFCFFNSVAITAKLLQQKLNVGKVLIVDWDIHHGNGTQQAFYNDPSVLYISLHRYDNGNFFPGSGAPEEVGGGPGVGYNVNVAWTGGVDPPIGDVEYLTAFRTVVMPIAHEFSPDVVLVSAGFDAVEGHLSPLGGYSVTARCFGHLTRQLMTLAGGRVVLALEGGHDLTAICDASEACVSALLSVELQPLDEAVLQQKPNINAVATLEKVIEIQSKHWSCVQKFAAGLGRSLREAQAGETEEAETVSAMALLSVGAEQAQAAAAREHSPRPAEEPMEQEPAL

[6] = Inhibition of Pseudomonas aeruginosa PA0321 using Boc-Lys(trifluoroacetyl)-AMC as substrate preincubated for 30 mins followed by substrate addition measured after 60 mins by trypsin-based fluorescence assay

Ki [1] [nM]	Ki (Histone deacetylase 7) [µM]	Ki [2] [nM]	Ki [3] [µM]	Ki [4] [µM]	Ki (Histone deacetylase 8) [µM]	Ki (Histone deacetylase 1) [µM]	Ki (Histone deacetylase 4) [µM]	Ki [5] [nM]	Ki (Histone deacetylase 5) [µM]	Ki [6] [nM]	Structure (SMILES)
620	> 50	160	> 50	> 50	> 50	> 50	> 50	620	> 50	84000	Cc1ccccc1NC(=O)C(F)(F)C(F)(F)C(F)(F)C(F)(F)C(F)(F)C(F)(F)C(=O)NO
240	> 50	160	> 50	> 50	> 50	> 50	> 50	240	> 50	800	O=C(NO)C(F)(F)C(F)(F)C(F)(F)C(F)(F)C(F)(F)C(F)(F)C(=O)Nc1ccccc1Cl
> 50000	> 50	2700	> 50	> 50	> 50	> 50	> 50	> 50000	> 50	> 50000	CN(C)c1ccc(NC(=O)C(F)(F)C(F)(F)C(F)(F)C(F)(F)C(F)(F)C(F)(F)C(=O)NO)cc1
170	> 50	46	11	> 50	> 50	> 50	> 50	170	> 50	73	O=C(NO)C(F)(F)C(F)(F)C(F)(F)C(F)(F)C(F)(F)C(F)(F)C(=O)Nc1cccc(Cl)c1

The next lines start with the compound.

Structure (SMILES)	Ki [1] [nM]	Ki (Histone deacetylase 7) [µM]	Ki [2] [nM]	Ki [3] [µM]	Ki [4] [µM]	Ki (Histone deacetylase 8) [µM]	Ki (Histone deacetylase 1) [µM]	Ki (Histone deacetylase 4) [µM]	Ki [5] [nM]	Ki (Histone deacetylase 5) [µM]	Ki [6] [nM]
O=C(NO)C(F)(F)C(F)(F)C(F)(F)C(F)(F)C(F)(F)C(F)(F)C(=O)Nc1ccc(F)cc1	330	> 50	460	> 50	> 50	> 50	> 50	> 50	330	> 50	490
Cc1ccc(NC(=O)C(F)(F)C(F)(F)C(F)(F)C(F)(F)C(F)(F)C(F)(F)C(=O)NO)cc1C	110	2.5	100	5.8	20	8.4	7	> 50	110	> 50	1600
COc1ccc(NC(=O)C(F)(F)C(F)(F)C(F)(F)C(F)(F)C(F)(F)C(F)(F)C(=O)NO)cc1	180	> 50	1200	> 50	> 50	> 50	> 50	> 50	180	> 50	370
Cc1cccc(NC(=O)C(F)(F)C(F)(F)C(F)(F)C(F)(F)C(F)(F)C(F)(F)C(=O)NO)c1	450	> 50	92	11	> 50	> 50	> 50	> 50	450	> 50	270
